Data on three compounds can be found in publication PMC3574193 (Journal of medicinal chemistry, 2013).

A short description of series [1]: Preliminary half-life studies in rats. Conditions: data not shown. It counts as in vivo.
The conditions of series [2]: cited from earlier work.
The next series deals with T1, human Trx W31A mutant (Homo sapiens, UniProt P10599, W31A).
T1 sequence (P10599 1-105 W31A): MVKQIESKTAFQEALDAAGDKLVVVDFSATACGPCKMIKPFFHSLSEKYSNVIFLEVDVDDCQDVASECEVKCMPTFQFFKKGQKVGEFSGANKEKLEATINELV
Put plainly: In vitro thioredoxin activity assay with W31A mutant. The following applies: W31A mutant of human Trx. It counts as biochemical. The gist of the method:
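Pre-reduced enzyme was desalted by spin column, quantified by A280 and used within 2 h. It was reacted with test compound, 10 µM each, in 0.1 M phosphate-citrate pH 6.0 at room temperature. Aromatic product accumulation was fitted exponentially for kinh/Ki.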

For series [3], the target named is T2, extracellular TG2 in T84 enterocytic cells (Homo sapiens, UniProt P21980).
T2 sequence (P21980 1-687): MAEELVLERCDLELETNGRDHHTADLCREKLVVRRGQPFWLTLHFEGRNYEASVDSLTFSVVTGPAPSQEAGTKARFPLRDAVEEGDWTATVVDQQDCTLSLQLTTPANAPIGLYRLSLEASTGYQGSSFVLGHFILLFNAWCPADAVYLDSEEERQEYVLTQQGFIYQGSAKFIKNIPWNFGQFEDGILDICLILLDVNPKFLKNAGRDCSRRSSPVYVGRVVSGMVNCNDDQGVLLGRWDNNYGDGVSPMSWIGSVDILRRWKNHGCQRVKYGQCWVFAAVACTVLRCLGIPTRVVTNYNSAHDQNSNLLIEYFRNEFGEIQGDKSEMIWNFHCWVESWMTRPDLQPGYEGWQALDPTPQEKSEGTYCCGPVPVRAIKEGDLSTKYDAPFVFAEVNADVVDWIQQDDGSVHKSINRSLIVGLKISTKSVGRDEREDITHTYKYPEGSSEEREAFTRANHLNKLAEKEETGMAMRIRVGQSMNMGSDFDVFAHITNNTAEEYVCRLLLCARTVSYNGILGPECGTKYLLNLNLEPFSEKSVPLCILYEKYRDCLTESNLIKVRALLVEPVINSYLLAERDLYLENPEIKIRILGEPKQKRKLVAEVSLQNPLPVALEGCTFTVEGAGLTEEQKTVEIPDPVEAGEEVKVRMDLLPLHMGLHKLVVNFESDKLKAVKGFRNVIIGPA
Put plainly: Trx-mediated TG2 activation in T84 enterocytic cells. The format is cell-based. The following applies: 25 µM ERW1041E.

Entries after “also recorded” stand apart in the source; their conditions may differ.

As to `CCC(C)SSc1ncc[nH]1` (stereo not shown) [Compound 1, 2-(sec-butyldisulfanyl)-1H-imidazole], the half-life in rats result in series [1] is on record as “short half-life”. Besides, the half-life in humans entry in series [2] was “extremely short half-life”. As to `CCC(C)SSc1nc2ccccc2[nH]1` (stereo not shown) [Compound 14, 2-(sec-butyldisulfanyl)-1H-benzo[d]imidazole], the “kinh/Ki with W31A Trx” value at human Trx W31A mutant turned out to be 23700 M⁻¹ s⁻¹. With `O=C(NC[C@@H]1CC(Br)=NO1)[C@@H]1CCCN1C(=O)OCc1cnc2ccccc2c1` [ERW1041E, (S)-quinolin-3-ylmethyl 2-((((S)-3-bromo-4,5-dihydroisoxazol-5-yl)methyl)carbamoyl)pyrrolidine-1-carboxylate], the “effect on Trx mediated 5BP incorporation” value in series [3] is “fully suppressed; also recorded: completely blocked”.
